Compounds with a hit are over-represented: about 2.5% of the library has one in this group of screens.
MEKK2 WT-MEK5 – raises or lowers MEK5 binding to wildtype human MEKK2 PB1 domain; bead flow cytometry, Alexa488-MEK5 binding to MEKK2 WT; actives lie on both sides; binding response (% of control), % at 10 µM; 290,000 compounds, 1.1% hits; in the data active = binding response below about 67% or above about 130%; inconclusive = no clear call, values can overlap the other calls; inactive = in between
UCH37 inh – blocks the human deubiquitinase UCH37; inhibition, % (no concentration beside the values); purified proteasome/UCH37, Ub-AMC cleavage fluorescence; Q9Y5K5; 330,000 compounds, 0.33% hits; AID 588478;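 active = mean inhibition over replicate wells above about 20%, limit read from the data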;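 note: 0% = compound-free wells with enzyme and 100% = wells lacking proteasome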
Target sequence (Q9Y5K5 whole entry, looked up): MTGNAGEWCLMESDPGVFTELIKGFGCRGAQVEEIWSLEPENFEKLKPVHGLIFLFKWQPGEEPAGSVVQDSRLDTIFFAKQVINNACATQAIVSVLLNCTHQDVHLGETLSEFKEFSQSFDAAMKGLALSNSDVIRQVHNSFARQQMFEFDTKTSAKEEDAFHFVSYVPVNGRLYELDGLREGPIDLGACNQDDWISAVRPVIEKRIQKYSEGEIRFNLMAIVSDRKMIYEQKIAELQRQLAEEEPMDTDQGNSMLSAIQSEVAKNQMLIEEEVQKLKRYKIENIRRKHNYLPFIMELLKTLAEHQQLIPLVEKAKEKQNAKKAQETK
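assay system = human UCH37 enzyme supplied as purified proteasome complex | amount = proteasome at 0.15 nM in the dispensed enzyme solution | schedule = 30 min compound-proteasome preincubation then 25 min substrate reaction, room temperature | measured by = fluorescence, ex 355 nm, em 460 nm | benchmarks = no-proteasome wells (full inhibition) and compound-free wells (no inhibition)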
MEKK3 PB1 HTS – MEKK3-MEK5 PB1 interaction, increase or decrease; Q99759; bead-based flow cytometry, Alexa488-MEK5 binding to MEKK3; actives lie on both sides; 0 = blocked by unlabeled MEK5, 100 = vehicle; binding response (% of control), % at 10 µM; 290,000 compounds, 1.4% hits; AID 1529;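 active = binding response more than 3 SD above or below the average of its plate-row segment, actives on both sides; inconclusive = wells at one plate position flagged as instrument error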;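 note: Alexa488 bead fluorescence after subtracting the streptavidin-only scavenger bead signal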
Rce1 inhib – blocks yeast Ras-converting enzyme | 290,000 compounds, 0.27% hits | Q03530 | AID 2563 | yeast membranes, quenched prenylated peptide cleavage fluorescence | calls only;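 active = fall in fluorescence gain of 50% or more versus controls, with final raw signal at or below 3038400; inconclusive = same 50% fall but final raw signal above 3038400; inactive = fall in fluorescence gain under 50%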;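 note: plate controls were neutral control wells for no effect and wells lacking membranes for full effect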
Target sequence (Q03530 whole entry, looked up): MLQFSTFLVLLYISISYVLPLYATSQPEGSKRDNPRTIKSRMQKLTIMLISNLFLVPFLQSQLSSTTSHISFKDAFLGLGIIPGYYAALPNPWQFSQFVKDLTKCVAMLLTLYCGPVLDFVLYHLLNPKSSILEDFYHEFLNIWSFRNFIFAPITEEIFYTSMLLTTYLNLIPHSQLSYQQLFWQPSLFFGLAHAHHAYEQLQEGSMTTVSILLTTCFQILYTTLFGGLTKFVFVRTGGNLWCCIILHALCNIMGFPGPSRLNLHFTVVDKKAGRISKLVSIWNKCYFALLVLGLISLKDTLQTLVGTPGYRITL
MEKK2mut PB1 HTS – signal of MEK5 binding to mutant human MEKK2 PB1 domain; bead flow cytometry, Alexa488-MEK5 binding to MEKK2 mutant; percent response, % at 10 µM; 290,000 compounds, 0.35% hits; in the data active = percent response above about 24%, passing the limit was not always enough
T cell modulator – modulates CD8 T cell binding to vesicles; 2C CD8+ T cell-vesicle binding, flow cytometry; active compounds read low; response (vesicle binding), % at 7 µM; 330,000 compounds, 0.068% hits; AID 2052;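 active = response, share of CD8 T cells binding vesicles, and their 90th percentile fluorescence all below set limits, cut at about 80% in these data, passing the limit was not always enough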;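 note: values below 100% mean blocked vesicle binding to the CD8+ T cells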
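Test system: purified 2C TCR transgenic mouse naive CD8+ T cells. Probe or stimulus: QL9-peptide-loaded Drosophila micro-vesicles bearing Ld, ICAM-1 and B7-1. Incubation: binding step 1.5 h, 37 °C, antibody labelling 20 min, ice. Measured by: flow cytometry of vesicle-bound cells.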
MEKK2wt confirm – raises or lowers MEK5 binding to wildtype human MEKK2, retest; AID 1892; 5,900 compounds, 2.4% hits; binding response (% of control), % at 10 µM; shares compounds with MEKK3 PB1 HTS; bead flow cytometry, Alexa488-MEK5 binding to MEKK2 WT; actives lie on both sides; in the data active = binding response below about 16% or above about 210%; inactive = in between
MEKK2mut-MEK5 – signal of MEK5 binding to mutant human MEKK2, retest | 5,900 compounds, 2% hits | bead flow cytometry, Alexa488-MEK5 binding to MEKK2 mutant | shares compounds with MEKK3 PB1 HTS | percent response, % at 10 µM | AID 1893; in the data active = percent response mostly above about 71%, no sharp cut-off; inactive = mostly below about 38%;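 note: higher means compound restores mutant binding toward wildtype level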
MEKK3 confirm – MEKK3-MEK5 PB1 inhibition, single concentration confirmation; shares compounds with MEKK3 PB1 HTS; bead flow cytometry, Alexa488-MEK5 binding to MEKK3; active compounds read low; binding response (% of control), % at 10 µM; 5,900 compounds, 1.8% hits; AID 1894;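 active = binding response below 72% of control, or above a set upper limit, though filed actives all read lower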;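 note: 100% = DMSO only wells and 0% = binding blocked by excess unlabeled MEK5; lower values mean stronger disruption of MEK5 binding to MEKK3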
An asterisk follows results filed as active; i = inactive; ? = inconclusive; nt = no result given; ! = a repeat was not active; [ ] = dose if it differs, or a comment.

SMILES	MEKK2 WT-MEK5	UCH37 inh	MEKK3 PB1 HTS	Rce1 inhib	MEKK2mut PB1 HTS	T cell modulator	MEKK2wt confirm	MEKK2mut-MEK5	MEKK3 confirm
COC(=O)C1=C(c2cccc(C#N)c2)C[C@@H]2CC[C@H]1N2C(=O)NCCOc1ccccc1	nt	0.0	nt	nt	nt	167.9	nt	nt	nt
CCN1C(=O)/C(=C/c2ccc3c(c2)CCN3CCCCl)C(=O)NC1=S	68.0	2.8	96.0	i	-4.0	657.5	nt	nt	nt
NCCCN1CCN(c2ccccc2)CC1	152.0*	0.6	98.0	i	28.0	96.4	133.0	25.0	101.0
CC(=O)N(C)C1=Nc2ccc(Cl)cc2C(c2ccccc2)=[N+]([O-])C1	nt	5.3	nt	nt	nt	nt	nt	nt	nt
CCOC(=O)C1(c2ccccc2)CCN(CCC(C#N)(c2ccccc2)c2ccccc2)CC1	136.0*	0.2	101.0	i	6.0	0.0	132.0	27.0	103.0
C[C@H]1CCC[C@@H](O)CCCC=Cc2cc(O)cc(O)c2C(=O)O1	nt	-0.1	nt	nt	nt	nt	nt	nt	nt
O=C(N/N=C/c1c(O)n(CCC2=CCCCC2)c(=S)[nH]c1=O)c1ccccc1	108.0	-93.6	154.0*	i	0.0	233.4	99.0	-2.0	104.0
O=C(Nc1ccc(Cl)c(Cl)c1)c1ccco1	102.0	-0.6	105.0	i	-2.0	412.4	nt	nt	nt
CC[C@@H](CO)NC(=O)[C@@H]1C=C2c3cccc4c3c(cn4C)C[C@H]2N(C)C1	38.0*![inhibitor]	-157.6	66.0*![inhibitor]	?	7.0	495.8	109.0	7.0	104.0
Cc1ccc(C(=O)N/C(=C/c2ccc(C(C)C)cc2)C(=O)NCCCN2CCOCC2)cc1	104.0	7.5	98.0	i	2.0	155.2	nt	nt	nt
Cc1ccc(Cl)cc1N1CCN(CCN)CC1	139.0*	2.3	108.0	i	40.0*	302.4	128.0	12.0	100.0
CCC(CO)NC(=O)C1C=C2c3cccc4[nH]cc(c34)CC2N(C)C1 (configuration not stated)	70.0	-89.1	61.0	?	-20.0	269.7	nt	nt	nt
NP(=O)(Oc1ccccc1)Oc1ccccc1	nt	3.2	nt	nt	nt	nt	nt	nt	nt
CC12CC[C@H]3[C@@H](CCC4(O)C[C@H](O)CCC34C=NNC(=O)c3ccc(O)cc3)C1(O)CCC2C1=CC(=O)OC1 (some centres not stated)	nt	-0.4	nt	nt	nt	nt	nt	nt	nt
C[C@]12CCC3C(CCC4=CC(=NOCC(=O)NC(CCC(N)=O)C(=O)O)CC[C@@]43C)C1CCC2O (some centres not stated)	nt	2.3	nt	nt	nt	nt	nt	nt	nt
Cc1cc(OC(=O)c2cccs2)c2c3c(c(=O)oc2c1)CCCC3	108.0	1.9	151.0*	i	0.0	400.4	100.0	-3.0	101.0
Cc1ccc(C(=O)N[C@@H](C)CN2C3=NC[C@H](Cc4ccccc4)N3C[C@H]2Cc2ccc(O)cc2)cc1Br	168.0*	-0.7	112.0	i	31.0*	367.3	155.0	25.0	88.0
Cc1cc(N(CCCl)CCCl)ccc1C=NNC(=O)c1ccco1	nt	-63.0	nt	nt	nt	nt	nt	nt	nt
CC[C@H](C)C=C(C)/C=C/C1=CC2=C(Cl)C(=O)[C@@](C)(OC(C)=O)C(=O)C2=CO1	nt	19.6	nt	nt	nt	nt	nt	nt	nt
O=C(O)CC1OCC=C2CN3CCC45c6ccccc6NC4C1C2CC35 (configuration not stated)	98.0	nt	94.0	i	1.0	60.3	nt	nt	nt
COC(=O)C1C2c3ccccc3OC1(C)N=c1sc(=Cc3cn(C)nc3C)c(=O)n12 (configuration not stated)	nt	2.0	nt	nt	nt	nt	nt	nt	nt
CCOC(=O)C1(c2ccccc2)CCN(CCC(=O)Nc2cccc(Br)c2)CC1	nt	3.3	nt	nt	nt	nt	nt	nt	nt
CCOc1cc2c(cc1OCC)-n1cccc1C(c1ccc(F)cc1)NC2 (configuration not stated)	118.0	-0.6	103.0	i	9.0	397.6	nt	nt	nt
CN1CC=C(/C=C/c2ccc(-c3ccccc3)cc2)CC1	167.0*	-16.1	110.0	i	10.0	272.6	163.0	30.0	104.0
O=c1[nH]c2ccccc2n1C1CCN(CCCC(c2ccc(F)cc2)c2ccc(F)cc2)CC1	146.0*	1.5	83.0	i	31.0*	491.1	195.0	66.0	109.0
SMILES	MEKK2 WT-MEK5	UCH37 inh	MEKK3 PB1 HTS	Rce1 inhib	MEKK2mut PB1 HTS	T cell modulator	MEKK2wt confirm	MEKK2mut-MEK5	MEKK3 confirm
Cc1onc(-c2c(Cl)cccc2Cl)c1C(N)=NOC(=O)N(C)C	nt	0.8	nt	nt	nt	nt	nt	nt	nt
CC[n+]1c(SC)ccc2cc(OC)ccc21	108.0	-62.8	175.0*	i	1.0	213.8	107.0	5.0	103.0
Nc1c(C(=O)NCc2ccco2)c2nc3ccccc3nc2n1CCN1CCCCC1	146.0*	i	122.0*	i	29.0*	158.8	139.0	16.0	105.0
CN(C)CCN(CC1CCCN(Cc2ccccc2F)C1)C(=O)Cc1ccccc1F (configuration not stated)	121.0	4.3	111.0	i	30.0*	198.9	115.0	5.0	102.0
COc1ccc(N2CCN(CCCN)CC2)cc1	152.0*	-1.1	104.0	i	23.0	72.0	162.0	34.0	108.0
C#C[C@@]1(O)CCC2C3CCC4=CC(=NOCC(=O)NC(C(=O)NC(CC(C)C)C(=O)O)C(C)C)CC[C@]4(C)C3CC[C@@]21C (some centres not stated)	nt	1.2	nt	nt	nt	nt	nt	nt	nt
CCOc1cc2c(cc1OCC)-n1cccc1C(c1ccc(C(C)C)cc1)NC2 (configuration not stated)	141.0*	5.1	103.0	i	20.0	i	145.0	22.0	107.0
COc1cccc(CNCCc2c[nH]c3ccccc23)c1OC	147.0*	0.8	107.0	i	44.0	i	114.0	3.0	103.0
O=C(N/N=C/c1c(O)n(CCC2=CCCCC2)c(=O)[nH]c1=O)c1ccccc1	111.0	-404.4	149.0*	i	1.0	253.6	100.0	-1.0	104.0
Cc1cccc(OP(N)(=O)Oc2cccc(C)c2)c1	120.0	0.8	132.0*	i	29.0	610.9	92.0	-12.0	97.0
Cc1ccccc1-[n+]1c(-c2ccccc2)cc(-c2ccccc2)cc1-c1ccccc1	nt	-2.7	nt	i	nt	nt	nt	nt	nt
CN1CCN(c2ccc(Cl)cc2N)CC1	101.0	1.6	97.0	i	-4.0	249.1	nt	nt	nt
Cc1ccc(C(=O)N[C@@H](C)CN2C3=NC[C@@H](Cc4ccccc4)N3C[C@H]2Cc2ccc(O)cc2)cc1Br	248.0*	0.8	108.0	i	103.0*	186.4	159.0	61.0	107.0

Screening data as filed in PubChem.
